Laboratory results as given in ChEMBL document CHEMBL1811767, “Quinoxalin-2(1H)-one derivatives as inhibitors against hepatitis C virus” (J Med Chem, 2011).

Assays:
[1] = Cytotoxicity against human Huh7ET cells by CytoTox-one cell proliferation assay; assay type: cell-based; details: Huh-7
Method in brief: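 Parallel plate of replicon Huh 7 ET cells (5000/well, DMEM without G418), compounds from DMSO stocks diluted in DMEM, 72 h. Viability by tetrazolium-based CytoTox-1 proliferation assay. Mean of four replicates; IC50 = concentration decreasing cell viability by 50%.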

[2] = Selectivity index, ratio of IC50 for human Huh7ET cells to EC50 for Hepatitis C virus; assay type: toxicity, cell-based, Huh-7; details: read-out: Ratio IC50/EC50
Method in brief: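 SI taken as IC50 (CytoTox-1 viability, Huh 7 ET replicon cells, 72 h) divided by EC50 (replicon luciferase, same cells and exposure); each from four-replicate averages.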

Hepatitis C virus [3] = test: Antiviral activity against Hepatitis C virus infected in human Huh7ET cells assessed as inhibition of dicistronic viral RNA replication after 72 hrs by luciferase reporter gene assay; assay type: functional, organism-based, Hepacivirus hominis; details: Huh-7, 72 h
Method in brief: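 HCV replicon Huh 7 ET cells seeded 5000/well in DMEM without G418 overnight; compounds dissolved in DMSO, diluted in DMEM, dose-response. After 72 h, replicon-derived luciferase read by Steady-Glo. Mean of four replicates; EC50 = concentration inhibiting HCV RNA replication by 50%.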

Hepatitis C virus [4] = test: Antiviral activity against Hepatitis C virus infected in human Huh7ET cells assessed as inhibition of dicistronic viral RNA replication at 20 uM after 72 hrs by luciferase reporter gene assay; assay type: functional, Hepacivirus hominis, Huh-7; set-up: scale not given: the % may be the effect or the level left
Method in brief: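 Primary screen at single 20 μM in replicon Huh 7 ET cells (5000/well, DMEM without G418, overnight seeding). After 72 h exposure, replicon luciferase measured with Steady-Glo. Value expressed as percent inhibition relative to control cells.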

[5] = Cytotoxicity against human Huh7ET cells at 20 uM by CytoTox-one cell proliferation assay; assay type: cell-based; details: huh-7, 20 µM
Method in brief: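 Huh 7 ET replicon cells exposed to single 20 μM for 72 h in primary screen; viability by tetrazolium-based CytoTox-1 assay, reported as percent relative to control cells.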

Compound | IC50 [1] [µM] | selectivity ratio [2] | EC50 (Hepatitis C virus [3]) [µM] | Activity (Hepatitis C virus [4]) [%] | Cell viability relative to control [5] [%]
CN(c1cc2ncc(=O)[nH]c2cc1NC(=S)NC(=O)c1cccc(C(F)(F)F)c1)C1CCCCC1 | 31.5 | 7.5 | 4.08 |  | 
CN(c1cc2c(cc1Nc1nc(-c3ccccc3)cs1)NC(=O)CS2)C1CCCCC1 | 13.8 | < 0.69 | > 20 |  | 
CN(c1cc2ncc(=O)[nH]c2cc1NC(=O)Nc1ccccc1)C1CCCCC1 | 5.52 | 0.5 | 11.4 |  | 
CN(c1cc2ncc(=O)[nH]c2cc1Nc1nc(-c2ccc(F)cc2)cs1)C1CCCCC1 | 9.92 | 1.9 | 5.26 |  | 
CN(c1ccccc1)c1cc2ncc(=O)[nH]c2cc1Nc1nc(-c2ccccc2)cs1 | 15.9 | 3.4 | 4.61 |  | 
CN(c1cc2ncc(=O)[nH]c2cc1N1C(=O)CN(c2cccc3ccccc23)C1=S)C1CCCCC1 | 11.2 | 0.85 | 13.1 |  | 
Cc1ccsc1C(=O)NC(=S)Nc1cc2[nH]c(=O)cnc2cc1N(C)C1CCCCC1 | 12.6 | 3.84 | 3.27 |  | 
COc1cc(C(=O)NC(=S)Nc2cc3[nH]c(=O)cnc3cc2N(C)C2CCCCC2)cc(OC)c1OC | 15.9 | 3.1 | 5.16 |  | 
CN(c1cc2ncc(=O)[nH]c2cc1NC(=S)NC(=O)c1ccc(F)cc1)C1CCCCC1 | 11.4 | 3.8 | 2.97 |  | 
CN(c1cc2ncc(=O)[nH]c2cc1NC(=S)NC(=O)c1ccc(OC(F)(F)F)cc1)C1CCCCC1 | 6.47 | 2.78 | 2.33 |  | 
CN(c1cc2ncc(=O)[nH]c2cc1Nc1nc(C(F)(F)F)cs1)C1CCCCC1 | 37.4 | 4.6 | 8.12 |  | 
CN(c1cc2ncc(=O)[nH]c2cc1N1CC(=O)N(c2ccccc2)C1=S)C1CCCCC1 | 2.99 | 1.4 | 2.21 |  | 
CN(c1cc2ncc(=O)[nH]c2cc1NC(=N)NCc1ccccn1)C1CCCCC1 | 48.6 | < 2.4 | > 20 |  | 
O=c1cnc2cc(OC3CCCCC3)c(Nc3nc(-c4ccccc4)cs3)cc2[nH]1 |  |  |  | 4.9 | 74.4
COc1ccc(-c2csc(Nc3cc4[nH]c(=O)cnc4cc3N(C)C3CCCCC3)n2)cc1 | 15 | < 0.75 | > 20 |  | 
CN(c1cc2ncc(=O)[nH]c2cc1Nc1nc(-c2cccc3ccccc23)cs1)C1CCCCC1 | 57.4 | 8.4 | 6.8 |  | 
CN(c1cc2ncc(=O)[nH]c2cc1Nc1nc2c(s1)Cc1ccccc1-2)C1CCCCC1 | 10.9 | 2.39 | 4.57 |  | 
CN(c1cc2ncc(=O)[nH]c2cc1Nc1nc(-c2ccc(Cl)cc2)cs1)C1CCCCC1 | 16.7 | 3.1 | 5.39 |  | 
CN(c1cc2ncc(=O)[nH]c2cc1NC(=S)Nc1cccc2ccccc12)C1CCCCC1 | 43.6 | < 2.2 | > 20 |  | 

Compound | IC50 [1] [µM] | selectivity ratio [2] | EC50 (Hepatitis C virus [3]) [µM] | Activity (Hepatitis C virus [4]) [%] | Cell viability relative to control [5] [%]
CN(c1cc2ncc(=O)[nH]c2cc1NC(=O)Nc1cccc2ccccc12)C1CCCCC1 | 5.33 | 0.5 | 9.84 |  | 
CN(c1cc2ncc(=O)[nH]c2cc1NC(=N)NCc1ccc(Cl)cc1)C1CCCCC1 | 4.4 | 1.12 | 3.94 |  | 
CSCCc1nc2cc(N(C)C3CCCCC3)c(Nc3nc(-c4ccccc4)cs3)cc2[nH]c1=O | 86 | < 4.3 | > 20 |  | 
CN(C)c1cc2ncc(=O)[nH]c2cc1Nc1nc(-c2ccccc2)cs1 | 57.5 | < 2.9 | > 20 |  | 
CN(c1cc2ncc(=O)[nH]c2cc1NC(=S)Nc1cccc(C(F)(F)F)c1)C1CCCCC1 | 78.4 | < 3.9 | > 20 |  | 
CN(c1cc2ncc(=O)[nH]c2cc1NC(=S)Nc1ccc(F)cc1)C1CCCCC1 | 64.3 | < 3.2 | > 20 |  | 
CN(c1cc2ncc(=O)[nH]c2cc1Nc1nc(-c2cccnc2)cs1)C1CCCCC1 | 11.5 | 2.09 | 5.49 |  | 
CC(C)Cc1nc2cc(N(C)C3CCCCC3)c(Nc3nc(-c4ccccc4)cs3)cc2[nH]c1=O | 33.3 | 7.9 | 4.19 |  | 
CN(c1cc2c(cc1Nc1nc(-c3ccccc3)cs1)NC(=O)C1CCCCN21)C1CCCCC1 (centres undefined) | 11 | 9.27 | 1.19 |  | 
CC(C)c1nc2cc(N(C)C3CCCCC3)c(Nc3nc(-c4ccccc4)cs3)cc2[nH]c1=O | 67.4 | 7.8 | 8.62 |  | 
CN(c1cc2ncc(=O)[nH]c2cc1Nc1nc(-c2ccc(C#N)cc2)cs1)C1CCCCC1 | 18.1 | 2.98 | 6.07 |  | 
CCN(CC)c1cc2ncc(=O)[nH]c2cc1Nc1nc(-c2ccccc2)cs1 | 22.8 | 17.9 | 1.27 |  | 
CN(c1cc2ncc(=O)[nH]c2cc1NC(=S)Nc1ccccc1)C1CCCCC1 | 49.6 | < 2.8 | > 20 |  | 
CN(c1cc2ncc(=O)[nH]c2cc1NC(=N)NCc1ccc(OC(F)(F)F)cc1)C1CCCCC1 | 3.7 | 0.9 | 3.97 |  | 
CN(c1cc2ncc(=O)[nH]c2cc1NC(=S)NC(=O)/C=C/c1ccccc1)C1CCCCC1 | 11 | 1.6 | 6.77 |  | 
CN(c1cc2ncc(=O)[nH]c2cc1NC(=N)NCc1cccc(C(F)(F)F)c1)C1CCCCC1 | 54 | < 2.7 | > 20 |  | 
CN(c1cc2ncc(=O)[nH]c2cc1Nc1nc(-c2ccc3c(c2)OCO3)cs1)C1CCCCC1 | 61.2 | < 3.1 | > 20 |  | 
CN(c1cc2ncc(=O)[nH]c2cc1Nc1nc(-c2cccs2)cs1)C1CCCCC1 | 71.3 | < 3.6 | > 20 |  | 
CN1CCN(c2cc3ncc(=O)[nH]c3cc2Nc2nc(-c3ccccc3)cs2)CC1 | 10.2 | 2.2 | 4.59 |  | 

Compound | IC50 [1] [µM] | selectivity ratio [2] | EC50 (Hepatitis C virus [3]) [µM] | Activity (Hepatitis C virus [4]) [%] | Cell viability relative to control [5] [%]
CN(c1cc2ncc(=O)[nH]c2cc1NC(=N)NCc1ccc(F)cc1)C1CCCCC1 | 10.2 | 0.8 | 12.8 |  | 
CN(c1cc2ncc(=O)[nH]c2cc1NC(=S)NC(=O)c1ccco1)C1CCCCC1 | 17.3 | 9.6 | 1.8 |  | 
CN(c1cc2ncc(=O)[nH]c2cc1NC(=S)NC(=O)c1cccc2ccccc12)C1CCCCC1 | 9.98 | 1.82 | 5.48 |  | 
CN(c1cc2ncc(=O)[nH]c2cc1Nc1nc(-c2ccc(-c3ccccc3)cc2)cs1)C1CCCCC1 | 82 | < 4.1 | > 20 |  | 
CCCN(CCC)c1cc2ncc(=O)[nH]c2cc1Nc1nc(-c2ccccc2)cs1 | 31.6 | 8.3 | 3.81 |  | 
Cc1nc2cc(N(C)C3CCCCC3)c(Nc3nc(-c4ccccc4)cs3)cc2[nH]c1=O | 12.3 | 3.15 | 3.91 |  | 
CN(c1cc2ncc(=O)[nH]c2cc1NC(=N)NCc1ccccc1)C1CCCCC1 | 9.94 | 0.87 | 11.4 |  | 
O=c1cnc2cc(N3CCCCC3)c(Nc3nc(-c4ccccc4)cs3)cc2[nH]1 |  |  |  | 9 | 35.1
CN(c1cc2ncc(=O)[nH]c2cc1NC(=S)NC(=O)c1ccc(Cl)nc1)C1CCCCC1 | 34.5 | 2.1 | 16.4 |  | 
O=c1cnc2cc(N3CCOCC3)c(Nc3nc(-c4ccccc4)cs3)cc2[nH]1 | 58.3 | 11.2 | 5.19 |  | 
CN(c1cc2c(cc1Nc1nc(-c3ccccc3)cs1)[nH]c(=O)c1cccn12)C1CCCCC1 | 18 | 9.9 | 1.82 |  | 
CN(c1cc2ncc(=O)[nH]c2cc1Nc1nc(-c2ccco2)cs1)C1CCCCC1 | 11.9 | 1 | 12.2 |  | 
CCN(c1cc2ncc(=O)[nH]c2cc1Nc1nc(-c2ccccc2)cs1)C1CCCCC1 |  |  |  | 35 | 58
O=c1cnc2cc(N3CCN(c4ccc(F)cc4)CC3)c(Nc3nc(-c4ccccc4)cs3)cc2[nH]1 |  |  |  | 35 | 84.3
CN(c1cc2ncc(=O)[nH]c2cc1NC(=S)NC(=O)c1ccccc1)C1CCCCC1 | 11.1 | 4.57 | 2.42 |  | 
CN(c1cc2c(cc1Nc1nc(-c3ccccc3)cs1)NC(=O)CO2)C1CCCCC1 | 17.5 | 1.1 | 15.4 |  | 
COc1ccc(CNC(=N)Nc2cc3[nH]c(=O)cnc3cc2N(C)C2CCCCC2)cc1 | 19.5 | < 0.98 | > 20 |  | 
CN(c1cc2nc(Cc3ccccc3)c(=O)[nH]c2cc1Nc1nc(-c2ccccc2)cs1)C1CCCCC1 | 42 | < 2.1 | > 20 |  | 
